Activity calls are given as the source filed them. The rule behind the calls is not given here.
What was measured:
[1] = system: Mus musculus; experiment: Antagonistic activity on amphetamine-induced stereotypy at a dose of 100 umol/kg (p<0.05); assay type: functional
[2] = species: Mus musculus; experiment: Anticholinergic effect evaluated in mice using oxotremorine induced salivation; assay type: functional
Outline: (§1)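 Oxotremorine 0.25 mg/kg ip induced tremors and salivation. Compounds were given ip 30 min beforehand, groups of six mice. Scoring every 5 min over 30 min. ED50 from non-linear regression.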

[3] = molecular target: T1, D(4) dopamine receptor (Homo sapiens, UniProt P21917); experiment: In vitro binding affinity for Dopamine receptor D4
T1 sequence (P21917 whole entry): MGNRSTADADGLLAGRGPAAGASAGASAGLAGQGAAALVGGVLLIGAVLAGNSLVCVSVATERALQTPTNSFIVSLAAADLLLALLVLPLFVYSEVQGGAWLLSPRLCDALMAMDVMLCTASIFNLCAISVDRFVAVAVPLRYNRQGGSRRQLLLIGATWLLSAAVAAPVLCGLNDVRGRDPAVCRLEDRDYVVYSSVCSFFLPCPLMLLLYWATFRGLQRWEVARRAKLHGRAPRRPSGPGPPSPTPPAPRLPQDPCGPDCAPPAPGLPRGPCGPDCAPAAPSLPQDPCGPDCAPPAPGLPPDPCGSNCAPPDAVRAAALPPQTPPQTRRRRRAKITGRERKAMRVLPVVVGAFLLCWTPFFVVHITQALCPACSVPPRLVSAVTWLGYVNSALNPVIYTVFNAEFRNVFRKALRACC

[4] = system: Mus musculus; experiment: Decrease in number of avoidance responses in mice at a dose ~115 mg/kg; assay type: functional
[5] = system: Mus musculus; experiment: Effective dose required for inhibition of DOI-induced head-twitches in mice on ip administration; assay type: functional
Outline: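 Head-twitches elicited by ip (±)-DOI hydrochloride, 1.6 mg/kg. Mice (groups of eight) pretreated ip 30 min before DOI. Twitches counted for 5 min starting 5 min after DOI. ED50 by non-linear regression.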

[6] = species: Mus musculus; experiment: Lethality in mice evaluated in IRWIN-test; assay type: functional
Outline: (§2)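 Irwin observational test run to a standard protocol after ip administration.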

[7] = system: Mus musculus; experiment: Decrease in number of avoidance responses in mice at a dose ~60 mg/kg; assay type: functional; conditions: at 60 mg/kg
[8] = system: Mus musculus; experiment: Effective dose required for inhibition of apomorphine(sc, 2.5 mg/kg ) induced climbing in mice on po administration; assay type: functional
Outline: (§3)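 Mice were dosed po 30 min before apomorphine hydrochloride (2.5 mg/kg sc), in groups of eight. ED50 for inhibition of climbing or stereotypy was derived by non-linear regression.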

[9] = species: Mus musculus; experiment: Induction of convulsions in mice evaluated in IRWIN-test; assay type: functional; outline: as §2
[10] = species: Mus musculus; experiment: Anticholinergic effect evaluated in mice using oxotremorine induced tremors; assay type: functional; outline: as §1
[11] = system: Mus musculus; experiment: Decrease in number of avoidance responses in mice at a dose ~110 mg/kg; assay type: functional
[12] = system: Rattus norvegicus; experiment: Decrease in arterial blood pressure by the compound at a dose of 43.1-431 mg/kg in rats 24 hr after oral administration; No significant; assay type: functional, organism-based; conditions: Artery
[13] = system: Mus musculus; experiment: Decrease in d-amphetamine-induced hyperactivity at a dose of 10 umol/kg (p<0.01); assay type: functional
[14] = molecular target: Serotonin 2 (5-HT2) receptor (Homo sapiens, UniProt P41595+P28223+P28335); experiment: In vitro binding affinity for 5-hydroxytryptamine 2 receptor; assay type: protein assay
[15] = species: Mus musculus; experiment: Induction of sedation in mice evaluated in IRWIN-test; assay type: functional; outline: as §2
[16] = system: Mus musculus; experiment: Effective dose required for inhibition of apomorphine(sc, 2.5 mg/kg ) induced stereotypy in mice on ip administration; assay type: functional; conditions: route intraperitoneal
Outline: (§4)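 Apomorphine hydrochloride given sc at 2.5 mg/kg to induce climbing and stereotypy. Compounds dosed 30 min earlier, groups of eight mice. ED50 for each behaviour by non-linear regression.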

[17] = system: Mus musculus; experiment: Decrease in number of avoidance responses in mice at a dose ~100 mg/kg; assay type: functional; conditions: at 100 mg/kg
[18] = system: Mus musculus; experiment: Effective dose required for inhibition of apomorphine(sc, 2.5 mg/kg ) induced climbing in mice on ip administration; assay type: functional; conditions: route intraperitoneal; outline: as §4
[19] = system: Rattus norvegicus; experiment: Increase in heart rate by the compound at a dose of 43.1-431 mg/kg in rats on oral administration; No significant; assay type: functional, organism-based
[20] = system: Mus musculus; experiment: Effective dose required for inhibition of apomorphine(sc, 2.5 mg/kg ) induced stereotypy in mice on […]; assay type: functional; outline: as §3
[21] = system: Mus musculus; experiment: Decrease in number of avoidance responses in mice at a dose ~50 mg/kg; assay type: functional
[22] = system: Rattus norvegicus; experiment: Decrease in arterial blood pressure by the compound at a dose of 32.7 mg/kg in rats 0.5-2.5h after administration; assay type: functional, Artery
[23] = system: Mus musculus; experiment: Decrease in number of avoidance responses in mice at a dose ~10 mg/kg; assay type: functional; conditions: at 10 mg/kg
[24] = system: Mus musculus; experiment: Induction of catalepsy up to a dose of 160 mg/kg when administered po in mice; No induction; assay type: functional, organism-based; parameters: dose 160 mg/kg
[25] = system: Mus musculus; experiment: Anticholinergic effect evaluated in mice using oxotremorine induced salivation(ip); assay type: functional
Outline: (§5)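 Mice were dosed ip 30 min before oxotremorine (0.25 mg/kg ip), in groups of six. Salivation and tremors were scored every 5 min for 30 min. ED50 was derived by non-linear regression.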

[26] = system: Mus musculus; experiment: Decrease in number of avoidance responses in mice at a dose ~25 mg/kg; assay type: functional
[27] = system: Rattus norvegicus; experiment: Increase in heart rate by the compound at a dose of 10.5 mg/kg in rats; assay type: functional
[28] = system: Mus musculus; experiment: Anticholinergic effect evaluated in mice using oxotremorine induced tremors(ip); assay type: functional; outline: as §5

Compound	ED50 [5] [µmol/kg]	Activity [6]	ED50 [8] [µmol/kg]	Activity [9]	Activity [15]	ED50 [16] [µmol/kg]	ED50 [18] [µmol/kg]	ED50 [20] [µmol/kg]	other results
NC(=O)C1CCC(CN2CCC(=C(c3ccccc3)c3ccc(F)cc3)CC2)O1 (configuration not stated)	16	1000	140	320	100	69	46	290	Decrease [1]: 13%; Activity [2]: 20; Ki [3]: 158 nM; Decrease in No. of avoidence responses [4]: 80%; Decrease in No. of avoidence responses [7]: 12.5%; Activity [10]: 32; Decrease in No. of avoidence responses [11]: 45%; Decrease in arterial blood pressure [12]: inactive; Decrease [13]: 44%; Log Ki [14]: -7.5; Decrease in No. of avoidence responses [17]: 27%; Increase in heart rate [19]: inactive
CN1CCN(C2=Nc3cc(Cl)ccc3Nc3ccccc32)CC1 [CLOZAPINE]	1.5	320	30	180	3.2	67	28	62	Decrease in No. of avoidence responses [21]: 85%; Decrease in arterial blood pressure [22]: 32%; Decrease in No. of avoidence responses [23]: 10%; Induction of catalepsy [24]: inactive; Activity [25]: 8; Decrease in No. of avoidence responses [26]: 65%; Increase in heart rate [27]: 49%; Activity [28]: 12
OCCOCCN1CCN(C2=Nc3ccccc3Sc3ccccc32)CC1 [QUETIAPINE]	9					60	51		
O=C(CCCN1CCC(O)(c2ccc(Cl)cc2)CC1)c1ccc(F)cc1 [HALOPERIDOL]	0.61					0.31	0.32		

From ChEMBL document CHEMBL1134798, “Pharmacological evaluation of a diarylmethylene-piperidine derivative: a new potent atypical antipsychotic?” (Bioorg Med Chem Lett, 2001)
